Article PMC4589248 (Biochemical and biophysical research communications, 2015)

How the values were obtained:
[1] = test system: primary mouse hepatocytes; test: Palmitate-induced lipid accumulation; assay type: cell-based, mice; details: 50 μM compound, each concentration of PA (0-500 μM)
Method in brief: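 Hepatocytes isolated from 10–12-week 129S1/SvImJ mice and plated on collagen at 1.5x10^4 cells/well in DMEM with FBS, glucagon, hydrocortisone, EGF and insulin. Treated after 4–5 h of attachment with BSA-conjugated palmitate (0–500 μM, 2.5:1) with or without test compound (0–50 μM). Lipid measured by 30 μM Nile Red, 30 min at 37 °C, 485/590 nm. AFU per 10^6 cells; 3 experiments in triplicate.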

HepG2 cells [2] = test: Uptake of BODIPY FL-C16 and BODIPY FL-C5 in HepG2 cells; assay type: cell-based
INS-1E cells [3] = test: Nuclear integrity; assay type: cell-based; details: PA 0-500 μM, Grassofermata 0-50 μM
[4] = Grassofermata level in mouse plasma; assay type: in vivo, mice; details: male, C57BL/6, mouse, oral, 300 mg/kg
Method in brief: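 Male C57BL/6 mice, 10 weeks old, in groups of 12, fasted 12 h and given tyloxapol 500 mg/kg i.p. They then received test compound 300 mg/kg in flaxseed oil by gavage, followed 1 h later by a 13C-oleate bolus. Plasma (EDTA) taken 0.5, 2 and 6 h after oleate. Plasma mixed with acetonitrile containing an analogue internal standard, acidified with TFA and centrifuged. Analysed by LC-MS/MS (C18, 457.1→411.1) against a 0.09–3.3 ng/μl standard curve.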

[5] = test system: cell lines that are models for intestines, liver, muscle and pancreas; test: Fatty acid uptake inhibition, summary over cell lines; assay type: cell-based; details: read-out: IC50, inhibition of fatty acid uptake
human adipocytes = test: C1-BODIPY-C12 fatty acid uptake inhibition in primary human adipocytes; assay type: cell-based; details: read-out: IC50, inhibition of C1-BODIPY-C12 uptake
Method in brief: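 Primary human preadipocytes seeded at 1.5x10^4 cells/well in alpha-MEM with 10 % FBS. Differentiated for 6 days with 540 μM IBMX plus 1 μM rosiglitazone, then kept without them until lipid droplets appeared. C1-BODIPY-C12 uptake read as cell-associated fluorescence at 485/528 nm across test compound concentrations. IC50 by non-linear dose-response fit; 3 experiments in triplicate.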

HepG2 cells [6] = test: Palmitate-induced lipid accumulation; assay type: cell-based; details: 50 μM compound, each concentration of PA (0-500 μM), 24 hrs
C2C12 cells = test: C1-BODIPY-C12 fatty acid uptake inhibition in C2C12 myocytes; assay type: cell-based; details: Mus musculus, C2C12, read-out: IC50, inhibition of C1-BODIPY-C12 uptake
Method in brief: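 C2C12 mouse myoblasts grown in DMEM with 10 % FBS and 2 mM L-glutamine at 37 °C, 5 % CO2. Differentiated for 96 h at 8x10^4 cells/well in DMEM with 10 % horse serum. Uptake of fluorescent C1-BODIPY-C12 read as cell-associated fluorescence at ex/em 485/528 nm across a range of test compound concentrations. IC50 from non-linear dose-response regression; 3 experiments in triplicate, mean ± SE.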

HepG2 cells [7] = test: C1-BODIPY-C12 uptake in HepG2 cells; assay type: cell-based
Method in brief: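 Inhibition kinetics in HepG2 cells using 7 test compound concentrations (1.25–15 μM) and 4 C1-BODIPY-C12 concentrations (2.5–10 μM). The plate reader's injectors dispensed compound, then added substrate at timed intervals. Initial uptake rates measured over 90 s by fluorescence. Best-fit inhibition model chosen by enzyme-kinetics analysis; points are mean with SD.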

[8] = test system: primary mouse hepatocytes; test: Nuclear integrity; assay type: cell-based, mice; details: primary murine hepatocytes; PA 0-500 μM, Grassofermata 0-50 μM
INS-1E cells [9] = test: Palmitate-induced lipid accumulation; assay type: cell-based; details: 50 μM compound, each concentration of PA (0-500 μM), 24 hrs
Method in brief: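 INS-1E cells, 96 h after plating, treated for 24 h with BSA-conjugated palmitate (0–500 μM, 2.5:1 PA:BSA) with or without test compound (0–50 μM). Stained with 30 μM Nile Red for 30 min at 37 °C and read at ex/em 485/590 nm. Results as AFU per 10^6 cells; 3 experiments in triplicate.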

HepG2 cells [10] = test: Nuclear integrity; assay type: cell-based; details: PA 0-500 μM, Grassofermata 0-50 μM
C57BL/6 male mice = test: Inhibition of 13C-oleate absorption in mice; assay type: in vivo; details: single oral dose 300 mg/kg, 6 hrs post-label administration
Method in brief: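 Male C57BL/6 mice, 12 per group, fasted 12 h and given tyloxapol 500 mg/kg i.p. Gavaged with test compound 300 mg/kg in flaxseed oil or with oil alone. After 1 h, received flaxseed oil containing 500 mg/kg 13C-oleate. Plasma collected at 0.5, 2 and 6 h, Folch-extracted with nonadecanoic acid as internal standard. GC-MS in SIM mode, m/z 296 (12C) and 314 (13C oleate methyl ester). Mean ± SE of 10–12 mice.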

Caco-2 cells [11] = test: Uptake of BODIPY FL-C16 and BODIPY FL-C5 in Caco-2 cells; assay type: cell-based, human
INS-1E cells [12] = test: C1-BODIPY-C12 fatty acid uptake inhibition in INS-1E pancreatic β-cells; assay type: cell-based; details: read-out: IC50, inhibition of C1-BODIPY-C12 uptake
Method in brief: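 INS-1E cells kept in RPMI 1640 with 5 % FBS, 1 mM pyruvate, 50 μM 2-mercaptoethanol and 10 mM HEPES at 37 °C, 5 % CO2. Seeded at 2x10^5 cells/well on collagen and used after 96 h. C1-BODIPY-C12 uptake read as cell-associated fluorescence at 485/528 nm against test compound concentration. IC50 by non-linear dose-response fit; 3 experiments in triplicate, mean ± SE.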

Caco-2 cells [13] = details: 100 μM; cited from earlier work
HsFATP2 = details: 80 μM; yeast expressing HsFATP2; cited from earlier work

Compound: O=c1cc(-c2ccc([N+](=O)[O-])cc2)[nH]c2c(-c3ccc(Cl)cc3)c(Cc3ccccc3)nn12 [Grassofermata, 2-benzyl-3-(4-chlorophenyl)-5-(4-nitrophenyl)pyrazolo[1,5-a]pyrimidin-7(4H)-one]
- accumulation of lipid (Nile Red) [1]: significantly reduced
- effect on transport of BODIPY FL-C5 (HepG2 cells [2]; HepG2, medium chain FA analog): did not affect
- IC50 (HepG2 cells [2]; Homo sapiens, HepG2, read-out: IC50, inhibition of BODIPY FL-C16 uptake): 17.3 ± 2.5 µM
- DAPI staining (nuclear integrity) (INS-1E cells [3]): reduced DAPI staining of cells in a dose dependent manner
- concentration at 0.5 h [4]: 2100 ± 600 ng/mL
- concentration at 2 h [4]: 3400 ± 700 ng/mL
- concentration at 6 h [4]: 2900 ± 700 ng/mL
- IC50 [5]: 8 to 11 µM
- IC50 (human adipocytes): 58.2 µM
- accumulation of lipid (Nile Red) (HepG2 cells [6]): significantly reduced
- IC50 (C2C12 cells): 10.6 µM
- mechanism of inhibition of C1-BODIPY-C12 uptake (HepG2 cells [7]; HepG2, Grassofermata 1.25-15 μM, C1-BODIPY-C12 2.5-10 μM): non-competitive mechanism of inhibition
- DAPI staining (nuclear integrity) [8]: reduced DAPI staining of cells in a dose dependent manner
- accumulation of lipid (Nile Red) (INS-1E cells [9]): significantly reduced
- DAPI staining (nuclear integrity) (HepG2 cells [10]): reduced DAPI staining of cells in a dose dependent manner
- reduction of the levels of labeled oleate in plasma (C57BL/6 male mice): 37%
- effect on transport of BODIPY FL-C5 (Caco-2 cells [11]; Caco-2, medium chain FA analog): did not affect
- IC50 (Caco-2 cells [11]; Homo sapiens, Caco-2, read-out: IC50, inhibition of BODIPY FL-C16 uptake): 13.5 ± 1.1 µM
- IC50 (INS-1E cells [12]): 8.3 µM

Compound: CN1CCN(C2=Nc3cc(Cl)ccc3Nc3ccccc32)CC1 [clozapine, Clozapine]
- inhibition of FA uptake (Caco-2 cells [13]): 30–50%
- inhibition of C1-BODIPY-C12 uptake (HsFATP2): intermediate levels of inhibition

Compound: CN(C)CCCN1c2ccccc2Sc2ccc(Cl)cc21 [chlorpromazine]
- inhibition of FA uptake (Caco-2 cells [13]): 30–50%
- inhibition of C1-BODIPY-C12 uptake (HsFATP2): intermediate levels of inhibition

Compound: CCCCCCCCCCC[C@@H](C[C@@H]1OC(=O)[C@H]1CCCCCC)OC(=O)[C@H](CC(C)C)NC=O [Orlistat, reference compound]
- effect on C1-BODIPY-C12 uptake (HepG2 cells [7]; standard FA transport assay, cell line not stated for Orlistat): no effect
